Reference: ChEMBL document CHEMBL4834390, “Nanomolar-Potency 1,2,4-Triazoloquinoxaline Inhibitors of the Kidney Urea Transporter UT-A1” (J Med Chem, 2018)
Active and inactive are the calls of the source. The rule behind the calls is not given here.

Key:
Urea transporter 2 = target: T1, Urea transporter 2 (Rattus norvegicus, UniProt Q62668); assay: Inhibition of rat UT-A1 expressed in MDCK cells incubated for 15 mins by fluorescence plate reader assay; assay type: cell-based
T1 sequence (Q62668 whole entry): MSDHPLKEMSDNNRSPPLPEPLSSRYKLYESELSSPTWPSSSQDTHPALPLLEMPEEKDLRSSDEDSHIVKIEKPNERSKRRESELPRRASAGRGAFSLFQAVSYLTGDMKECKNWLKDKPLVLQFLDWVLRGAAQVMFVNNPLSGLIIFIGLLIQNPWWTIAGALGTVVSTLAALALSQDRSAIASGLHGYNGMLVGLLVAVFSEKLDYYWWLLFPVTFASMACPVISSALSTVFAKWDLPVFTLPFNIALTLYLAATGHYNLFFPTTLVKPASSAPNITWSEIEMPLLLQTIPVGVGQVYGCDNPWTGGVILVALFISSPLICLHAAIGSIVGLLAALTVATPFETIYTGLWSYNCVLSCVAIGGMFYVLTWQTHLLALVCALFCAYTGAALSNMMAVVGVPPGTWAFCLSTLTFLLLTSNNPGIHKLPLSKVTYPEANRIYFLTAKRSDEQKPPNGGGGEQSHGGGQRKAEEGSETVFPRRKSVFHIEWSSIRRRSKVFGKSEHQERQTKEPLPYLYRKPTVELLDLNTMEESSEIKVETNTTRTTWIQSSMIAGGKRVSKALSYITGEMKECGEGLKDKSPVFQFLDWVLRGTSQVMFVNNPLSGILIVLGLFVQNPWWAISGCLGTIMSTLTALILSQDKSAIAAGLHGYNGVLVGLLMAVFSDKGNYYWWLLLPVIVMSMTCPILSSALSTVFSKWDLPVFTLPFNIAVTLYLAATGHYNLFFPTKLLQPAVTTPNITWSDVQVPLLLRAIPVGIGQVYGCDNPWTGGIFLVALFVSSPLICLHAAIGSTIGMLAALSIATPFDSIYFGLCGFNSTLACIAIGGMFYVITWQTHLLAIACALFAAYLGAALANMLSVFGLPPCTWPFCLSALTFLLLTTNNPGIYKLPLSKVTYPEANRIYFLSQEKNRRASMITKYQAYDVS

[1] = Metabolic stability in Sprague-Dawley rat liver microsomes assessed as compound remaining at 5 uM preincubated for 5 mins followed by NADPH addition and measured at 15 mins by LC/MS analysis; assay type: ADME, Microsome; details: time 20 min, read-out: Stabilty
Method in brief: (§1)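 Compound at 5 µM preincubated 5 min at 37 °C with male Sprague-Dawley rat liver microsomes (1 mg protein/mL) in 0.1 M PBS pH 7.4. 1 mM NADPH then added, incubation continued at 37 °C for set times, then chilled and EtOAc-extracted. Parent compound measured by LC/MS as peak area/internal standard ratio; mean ± SEM, n = 3.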

Urea transporter 1 = target: T2, Urea transporter 1 (Rattus norvegicus, UniProt P97689); assay: Inhibition of rat UT-B incubated for 15 mins
T2 sequence (P97689 whole entry): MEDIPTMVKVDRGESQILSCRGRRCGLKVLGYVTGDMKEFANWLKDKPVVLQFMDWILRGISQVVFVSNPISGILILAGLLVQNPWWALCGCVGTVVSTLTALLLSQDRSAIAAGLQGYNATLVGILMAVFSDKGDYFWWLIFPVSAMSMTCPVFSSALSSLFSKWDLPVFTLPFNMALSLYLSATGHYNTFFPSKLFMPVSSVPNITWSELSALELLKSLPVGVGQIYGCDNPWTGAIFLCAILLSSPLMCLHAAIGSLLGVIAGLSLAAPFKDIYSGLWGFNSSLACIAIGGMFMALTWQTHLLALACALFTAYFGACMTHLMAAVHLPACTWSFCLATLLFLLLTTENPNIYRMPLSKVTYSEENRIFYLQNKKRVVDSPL
Method in brief: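 Rat whole blood diluted to ~1.5% hematocrit in PBS with 1.25 M acetamide and 5 mM glucose; compound incubated 15 min, then cells mixed into isomolar buffer; lysis read by absorbance at 710 nm. Isomolar buffer as non-lysed and 0.7 mM phloretin as lysed control; % lysis computed from these; mean ± SEM, n = 3.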

MDCK = assay: Cytotoxicity against dog MDCK cells at 10 uM after 24 hrs by alamar blue assay; assay type: cell-based, Canis lupus familiaris
Method in brief: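 MDCK cells stably co-expressing rat UT-A1, YFP-H148Q/V163S and human AQP1 grown 24 h at 37 °C, then exposed to compound at 10 µM for 24 h; viability read by AlamarBlue; mean ± SEM, n = 3.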

[2] = target: T3, Urea transporter 2 (Rattus norvegicus) (UniProt Q62668); assay: Inhibition of rat UT-A1 expressed in MDCK cells at 0.5 uM by fluorescence plate reader assay; assay type: cell-based; details: time 100-500 sec
T3 sequence (whole entry): T1 sequence (Q62668 whole entry)
Method in brief: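 MDCK cells stably expressing rat UT-A1, human AQP1 and YFP volume sensor; compound at 0.5 µM added at different times before assay; urea transport followed by YFP fluorescence on a plate reader; DMSO as 0% and phloretin as 100% inhibition.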

[3] = target: T3, Urea transporter 2 (Rattus norvegicus); assay: Noncompetitive inhibition of rat UT-A1 expressed in MDCK cells assessed as inhibition of urea transport; assay type: cell-based
[4] = target: T3, Urea transporter 2 (Rattus norvegicus); assay: Reversible inhibition of rat UT-A1 expressed in MDCK cells at 0.5 uM incubated for 15 mins followed by compound washing for 15 mins; assay type: cell-based
Method in brief: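 MDCK cells stably expressing rat UT-A1, AQP1 and YFP sensor incubated with 0.5 µM compound for 15 min, washed with PBS for 15 min, then assayed for UT-A1 urea transport by fluorescence plate reader.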

Rattus norvegicus [5] = assay: Diuretic activity in Wistar rat assessed as increase in urine volume at 4 mg/kg, iv after 3 hrs; assay type: functional, organism-based
Method in brief: (§2)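 Male Wistar rats (250–300 g), acclimated in metabolic cages 3 days (6 h/day). Urine voided spontaneously over 3 h before dosing, then 4 mg/kg iv via catheter in saline with 20% dimethylacetamide and 1.28 mg/mL NaOH, or vehicle. Urine collected 3 h after dosing; volume and osmolality compared with pretreatment (paired t-test); mean ± SEM, n = 4.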

[6] = Drug concentration in Wistar rat serum at 4 mg/kg, iv after 3 hrs by LC/MS analysis; assay type: ADME, organism-based
Method in brief: (§3)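 Male Wistar rats (250–300 g) dosed 4 mg/kg iv in saline containing 20% dimethylacetamide and 1.28 mg/mL NaOH. Tail-vein blood taken at 15, 30, 60, 120, 180 min without anticoagulant, serum separated; urine collected 3 h in metabolic cages; samples frozen at –20 °C. LC/MS (ESI positive) quantitation against standards spiked into control rat urine or plasma.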

[7] = Metabolic stability in Sprague-Dawley rat liver microsomes assessed as compound remaining at 5 uM preincubated for 5 mins followed by NADPH addition and measured at 30 mins by LC/MS analysis; assay type: ADME, Microsome; details: time 35 min, read-out: Stabilty; method in brief: as §1
Rattus norvegicus [8] = assay: Diuretic activity in Wistar rat assessed as reduction in urine osmolality at 4 mg/kg, iv after 3 hrs; assay type: functional, organism-based; method in brief: as §2
[9] = Drug concentration in Wistar rat urine at 4 mg/kg, iv after 3 hrs by LC/MS analysis; assay type: ADME, organism-based; details: read-out: Ct; method in brief: as §3

Compound	IC50 (Urea transporter 2) [nM]	other results
CCCc1nnc2c(Oc3ccc(NS(=O)(=O)c4cc(Cl)ccc4OC)cc3)nc3cc(C)c(C)cc3n12	400	remaining at 0.25 h, 5 µM [1]: 25%
CC(=O)Nc1ccc(-c2noc(C3CCCN(C(=O)c4ccccc4F)C3)n2)cc1 (stereo unspecified)	3000	IC50 (Urea transporter 1): > 50000 nM
COc1ccc(Cl)c(S(=O)(=O)Nc2cccc(Oc3nc4ccccc4n4cnnc34)c2)c1	> 20000	
COc1ccc(Cl)cc1S(=O)(=O)Nc1ccc(Oc2nc3ccccc3n3c(C)nnc23)cc1	> 20000	
CCCc1nnc2c(Oc3ccc(NS(=O)(=O)c4cc(Cl)ccc4OC)cc3)nc3ccccc3n12	150	Activity (MDCK): Non-Toxic; inhibition [2]: Active; IC50 (Urea transporter 1): 2000 nM; inhibition [3]: Active; inhibition [4]: Active; remaining at 0.25 h, 5 µM [1]: 40%
CCCCc1nnc2c(Oc3ccc(NS(=O)(=O)c4cc(Cl)ccc4OC)cc3)nc3ccccc3n12	200	
COc1ccc(C)cc1S(=O)(=O)Nc1ccc(Oc2nc3ccccc3n3c(C)nnc23)cc1	> 20000	
Cc1ccc(C)c(S(=O)(=O)Nc2ccc(Oc3nc4ccccc4n4cnnc34)cc2)c1	1500	
COc1ccc(Cl)cc1S(=O)(=O)Nc1ccc(Oc2nc3cc(Cl)c(Cl)cc3n3cnnc23)cc1	> 20000	
O=S(=O)(Nc1ccc(Oc2nc3ccccc3n3cnnc23)cc1)c1ccccc1OC(F)(F)F	20000	
CCOc1nnc2c(Oc3ccc(NS(=O)(=O)c4cc(C)ccc4OC)cc3)nc3ccccc3n12	1500	
COc1ccc(Cl)c(S(=O)(=O)Nc2ccc(Nc3nc4ccccc4n4cnnc34)cc2)c1	> 20000	
COc1ccc(Cl)cc1S(=O)(=O)Nc1ccc(Oc2nc3ccccc3n3cnnc23)cc1	800	Activity (MDCK): Non-Toxic; IC50 (Urea transporter 1): 4000 nM
O=S(=O)(Nc1ccc(Oc2nc3ccccc3n3cnnc23)cc1)c1cccc(Cl)c1	> 20000	
CCCCc1nnc2c(Oc3ccc(NS(=O)(=O)c4cc(C)ccc4C)cc3)nc3ccccc3n12	800	
COc1ccc(Cl)cc1S(=O)(=O)Nc1ccc(Oc2nc3ccccc3n3c(C(C)C)nnc23)cc1	300	
COC(=O)c1sc2nc3c(cc2c1N)CN(Cc1ccccc1)CC3	3000	IC50 (Urea transporter 1): 3000 nM
COc1ccc(Cl)cc1S(=O)(=O)Nc1cccc(O)c1	6000	IC50 (Urea transporter 1): 14000 nM

The next lines start with results.

IC50 (Urea transporter 2) [nM]	Compound	other results
600	Cc1ccc(C)c(S(=O)(=O)Nc2ccc(Oc3nc4ccccc4n4c(C(C)C)nnc34)cc2)c1	
1200	COc1ccc(Cl)cc1S(=O)(=O)Nc1ccc(Oc2nc3cc(C)c(C)cc3n3c(C(C)C)nnc23)cc1	
750	CCc1nnc2c(Oc3ccc(NS(=O)(=O)c4cc(C)ccc4C)cc3)nc3ccccc3n12	
2000	O=C(Nc1ccon1)c1cc(-c2ccccc2)nc2ccccc12	IC50 (Urea transporter 1): > 100000 nM
> 20000	Cc1ccc(C)c(S(=O)(=O)Nc2ccc(Oc3nc4ccccc4n4c(C)nnc34)cc2)c1	
1200	COc1ccc(Cl)cc1S(=O)(=O)Nc1ccc(Oc2nc3cc(F)c(F)cc3n3cnnc23)cc1	
> 20000	COc1ccc(Cl)c(S(=O)(=O)Nc2ccc(Oc3nc4ccccc4n4cnnc34)cc2)c1	
5000	O=S(=O)(Nc1ccc(Oc2nc3ccccc3n3cnnc23)cc1)c1ccccc1Cl	
500	CCCc1nnc2c(Oc3ccc(NS(=O)(=O)c4cc(C)ccc4C)cc3)nc3ccccc3n12	
> 20000	COc1ccc(Cl)cc1S(=O)(=O)Nc1ccc(Nc2nc3ccccc3n3cnnc23)cc1	
700	CCc1nnc2c(Oc3ccc(NS(=O)(=O)c4cc(C)ccc4OC)cc3)nc3ccccc3n12	
1500	COc1ccc(C)cc1S(=O)(=O)Nc1ccc(Oc2nc3cc(F)c(F)cc3n3cnnc23)cc1	
> 20000	COc1ccc(Cl)cc1S(=O)(=O)Nc1cccc(Oc2nc3ccccc3n3cnnc23)c1	
1100	COc1ccc(C)cc1S(=O)(=O)Nc1ccc(Oc2nc3ccccc3n3cnnc23)cc1	
1400	CCc1nnc2c(Oc3ccc(NS(=O)(=O)c4cc(Cl)ccc4OC)cc3)nc3cc(C)c(C)cc3n12	
500	COc1ccc(C)cc1S(=O)(=O)Nc1ccc(Oc2nc3ccccc3n3c(C(C)C)nnc23)cc1	
500	CCc1nnc2c(Oc3ccc(NS(=O)(=O)c4cc(Cl)ccc4OC)cc3)nc3ccccc3n12	
400	CCCCc1nnc2c(Oc3ccc(NS(=O)(=O)c4cc(C)ccc4OC)cc3)nc3ccccc3n12	
> 20000	COc1ccc(Cl)c(S(=O)(=O)Nc2cccc(Nc3nc4ccccc4n4cnnc34)c2)c1	
8000	Cc1ccccc1S(=O)(=O)Nc1ccc(Oc2nc3ccccc3n3cnnc23)cc1	
2700	COc1ccc(Cl)cc1S(=O)(=O)Nc1ccc(Oc2nc3cc(C)c(C)cc3n3cnnc23)cc1	
5000	COc1ccc(Cl)cc1S(=O)(=O)Nc1ccc2nc(SC)sc2c1	IC50 (Urea transporter 1): 10000 nM
1500	COc1ccc(-c2cccc(-c3ccn(Cc4csc(C)n4)n3)c2)nn1	IC50 (Urea transporter 1): 31000 nM
400	CCCc1nnc2c(Oc3ccc(NS(=O)(=O)c4cc(C)ccc4OC)cc3)nc3ccccc3n12	
300	CCCc1nnc2c(Oc3ccc(NS(=O)(=O)c4cc(Cl)ccc4OC)cc3)nc3cc(F)c(F)cc3n12	Activity (MDCK): Non-Toxic; Activity (Rattus norvegicus [5]): Active; concentration at 3 h [6]: > 2 µM; remaining at 0.5 h, 5 µM [7]: 60%; IC50 (Urea transporter 1): 800 nM; Activity (Rattus norvegicus [8]): Active; concentration at 3 h [9]: 6 µM
1200	CCOc1nnc2c(Oc3ccc(NS(=O)(=O)c4cc(Cl)ccc4OC)cc3)nc3ccccc3n12	
